Measured values pooled from the literature.
Lines come from different studies, so protocols differ.
Target: Amine oxidase [flavin-containing] B (MAOB, Homo sapiens, UniProt P27338)
Effect on: enzyme activity
Mode: inhibitor
Residues used in one study (P27338 1-520): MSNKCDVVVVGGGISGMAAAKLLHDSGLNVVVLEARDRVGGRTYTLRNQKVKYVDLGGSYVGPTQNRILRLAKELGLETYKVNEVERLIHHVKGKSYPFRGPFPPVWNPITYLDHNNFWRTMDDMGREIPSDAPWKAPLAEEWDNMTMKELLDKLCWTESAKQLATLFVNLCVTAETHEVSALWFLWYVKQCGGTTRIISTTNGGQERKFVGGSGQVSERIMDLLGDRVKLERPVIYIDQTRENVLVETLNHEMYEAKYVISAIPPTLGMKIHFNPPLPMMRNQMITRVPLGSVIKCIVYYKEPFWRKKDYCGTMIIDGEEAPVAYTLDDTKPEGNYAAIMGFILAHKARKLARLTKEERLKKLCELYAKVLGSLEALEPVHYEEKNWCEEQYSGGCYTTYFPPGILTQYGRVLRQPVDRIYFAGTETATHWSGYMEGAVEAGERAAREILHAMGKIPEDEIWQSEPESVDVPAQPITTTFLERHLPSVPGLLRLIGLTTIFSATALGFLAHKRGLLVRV

COc1cccc(CNc2nc3ccc(C)cc3n3cnnc23)c1  IC50 (fluorescence): 180 nM
O=c1cc(-c2ccc(O)cc2)oc2cc(O)c([C@@H]3O[C@H](CO)[C@@H](O)[C@H](O)[C@H]3O)c(O)c12  IC50: 23200 nM
COc1cc(/C=C/C(=O)N2CCC(Cc3ccccc3)CC2)ccc1OCc1ccccc1  IC50 (fluorescence): 3800 nM
O=c1[nH]c(-c2ccccc2)cnc1-c1ccccc1  IC50 (fluorescence): 140 nM
CCn1c(-c2nc3cc(C(=O)N4CCC[C@@H](N)C4)cc(OC)c3n2C)cc2cccnc21  IC50: 25100 nM
Cn1c(=O)c2ccc(C(=O)Nc3ccccc3F)nc2n(C)c1=O  IC50 (fluorescence): 61 nM
C#CCOc1ccc(/C=C/C(=O)N2CCC(Cc3ccccc3)CC2)cc1OC  IC50 (fluorescence): 320 nM
O=c1cc(-c2ccc(O)cc2)oc2c([C@@H]3O[C@H](CO)[C@@H](O)[C@H](O)[C@H]3O)c(O)cc(O)c12  IC50: 34100 nM
COc1cc(/C=C/C(=O)N2CCc3ccccc3C2)ccc1OCc1ccccc1  IC50 (fluorescence): 3100 nM
O=C(Nc1ccc(Br)cc1)c1cc(Cl)ccc1O  IC50: 139 nM
C#CCOc1ccc(/C=C/C(=O)N2CCc3ccccc3C2)cc1OC  IC50 (fluorescence): 540 nM
O=C(Nc1ccc(OC(F)(F)F)cc1)c1cc(Cl)ccc1O  IC50: 128 nM
O=C(c1ccc(O)cc1O)[C@H](O)[C@@H](O)c1ccc(O)cc1  IC50: 29900 nM
O=C(O)c1cc(O)c2c(c1)C(=O)c1cc(O)cc(O)c1C2=O  IC50: 31900 nM
O=C(/C=C/c1ccc(O)cc1)c1ccc(O)cc1O  IC50: 510 nM
CSc1ccc(CNc2nc3ccccc3n3cnnc23)cc1  IC50 (fluorescence): 250 nM
